Series [1] concerns Mus musculus. The series is described as follows: Inhibition of morphine-induced mania in CD-1 mouse assessed as inhibition of stereotypic activity at 10 mg/kg, sc measured after 15 to 30 mins. Format: functional. To be noted: for inhibition in vivo at 10 mg/kg: CD-1, sc, route subcutaneous. An outline of the steps: (§1)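 Male mice, 18–30 g, two pairs per group, dosed randomly. Controls received morphine sulfate 25 mg/kg sc; test groups received morphine plus compound. Animals were watched for 15–30 min for stereotyped increase in motor activity, and blocking of this behaviour was scored positive. For dose range, ED50 by linear regression.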

In series [2] the test system is Mus musculus. The series is described as follows: Analgesic activity in sc dosed CD-1 mouse assessed as delay in response to noxious heat stimuli measured after 15 to 60 mins post dosing by D'Amour-Smith tail-flick method. The note with it: CD-1, Tail. Format: functional. An outline of the steps:
(§2)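 Male CD-1 mice, ten per group, held in a plexiglass restrainer; an intense light beam served as the noxious heat stimulus, and tail-flick latency was recorded automatically. Two baseline readings were taken, unstable animals were excluded, and a cutoff was set. Dosing was sc, with vehicle at 10 mL/kg. Tests ran at 15, 30, 45 and 60 min, then at the peak time for at least three doses. Response past cutoff counted as analgesia; ED50 by linear regression.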

In series [3] the test system is Mus musculus. The series is described as follows: Analgesic activity in sc dosed CD-1 mouse assessed as inhibition of phenylquinone-induced writhing administered 15 to 90 mins prior challenge measured 5 mins post challenge. Format: functional. The note with it: CD-1, sc. An outline of the steps: (§3)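 Male CD-1 mice, 18–24 g, five per group, dosed 15, 30, 60 or 90 min before phenyl-p-benzoquinone (0.125% in 5% aqueous ethanol); vehicle controls. Writhes were counted over 10 min, starting 5 min after challenge. For dose–response, ten mice per dose were tested at the peak time, with four doses plus control, randomized. Result given as % inhibition of writhes; ED50 by computer linear regression.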
In general terms: An intraperitoneal irritant provokes the stretching counted in writhing tests.

Series [4] deals with Mus musculus. Put plainly: Toxicity in sc dosed CD-1 mouse assessed as physical dependence liability by infusion test. Format: organism-based. The note with it: in vivo.
Series [5] relates to Mus musculus. The series is described as follows: Inhibition of morphine-induced mania in sc dosed CD-1 mouse assessed as inhibition of stereotypic activity measured after 15 to 30 mins. Format: functional. An outline of the steps: as §1
Series [6] has as its system Mus musculus. Put plainly: Analgesic activity in po dosed CD-1 mouse assessed as inhibition of phenylquinone-induced writhing administered 15 to 90 mins prior challenge measured 5 mins post challenge. Type of series: functional. The note with it: CD-1, po. An outline of the steps:
as §3

Series [7] relates to Mus musculus. The series is described as follows: Analgesic activity in CD-1 mouse assessed as delay in response to noxious heat stimuli at 2 mg/kg, sc measured after 15 to 60 mins post dosing by D'Amour-Smith tail-flick method relative to control. To be noted: route subcutaneous. Type of series: functional. The method in brief: as §2
In series [8] the test system is Mus musculus. The series is described as follows: Analgesic activity in CD-1 mouse assessed as delay in response to noxious heat stimuli at 25 mg/kg, sc measured after 15 to 60 mins post dosing by D'Amour-Smith tail-flick method relative to control. Format: functional. The note with it: route subcutaneous. An outline of the steps:
as §2

For series [9], the system named is Mus musculus. The series is described as follows: Analgesic activity in CD-1 mouse assessed as inhibition of phenylquinone-induced writhing at 10 mg/kg, sc administered 15 to 90 mins prior challenge measured 5 mins post challenge. Type of series: functional. The note with it: CD-1, sc, route subcutaneous. An outline of the steps: as §3
Series [10] concerns Mus musculus. Put plainly: Toxicity in sc dosed CD-1 mouse assessed as overt effects. Format: organism-based. To be noted: in vivo.
In series [11] the test system is Mus musculus. Put plainly: Analgesic activity in po dosed CD-1 mouse assessed as delay in response to noxious heat stimuli measured after 15 to 60 mins post dosing by D'Amour-Smith tail-flick method. Type of series: functional. The note with it: CD-1, Tail. (Thermal pain tests record how soon the animal reacts.)

Active and inactive are the calls of the source.

As for `Br.Oc1cccc(C23CCC(C2)N(CCc2ccc(Cl)c(Cl)c2)CC3)c1` (racemic), the inhibition result with Mus musculus [1] is “inactive”. Also, the ED50 turned out to be 2.73 mg/kg in the series on Mus musculus [2] and 0.75 mg/kg with Mus musculus [3].
For the molecule `Br.Oc1cccc(C23CCC(C2)N(CCc2cccc(Cl)c2)CC3)c1` (racemic), in the series on Mus musculus [1], the inhibition in vivo at 10 mg/kg was 20%. Moreover, the median effective dose (ED50) turned out to be 5.46 mg/kg in the series on Mus musculus [2] and 0.46 mg/kg in the series on Mus musculus [3].
`Br.Oc1cccc(C23CCC(C2)N(CCc2ccc(Cl)cc2)CC3)c1` (racemic): the inhibition in vivo at 10 mg/kg in the series on Mus musculus [1] amounted to 50%. The 50% effective dose (ED50) in the series with Mus musculus [2] was found to be 7.32 mg/kg; in the series with Mus musculus [3], 0.42 mg/kg.
For `Br.Oc1cccc(C23CCC(C2)N(CCc2ccccc2)CC3)c1` (racemic), the Activity entry with Mus musculus [4] is “Non-toxic”. The ED50 in the series with Mus musculus [5] (CD-1, sc) was 1.06 mg/kg; in the series on Mus musculus [6], 60.9 mg/kg; with Mus musculus [2], 6.45 mg/kg; in the series on Mus musculus [3], 0.68 mg/kg.
In the case of `Br.O=C(CCCN1CCC2(c3cccc(O)c3)CCC1C2)c1ccc(F)cc1` (racemic), in the series with Mus musculus [7], the Activity turned out to be 40%. Besides, the 50% effective dose (ED50) turned out to be 2.01 mg/kg in the series on Mus musculus [5] (CD-1, sc) and 0.35 mg/kg in the series with Mus musculus [3].
On to `Br.Oc1cccc(C23CCC(C2)N(Cc2ccco2)CC3)c1` (racemic), for which the median effective dose (ED50) in the series with Mus musculus [5] (CD-1, sc) came out at 3.7 mg/kg; in the series on Mus musculus [2] it was 10 mg/kg; in the series with Mus musculus [3], 22.7 mg/kg.
Regarding `Br.CC(C)=CCN1CCC2(c3cccc(O)c3)CCC1C2` (racemic), in the series with Mus musculus [1], the inhibition result is “inactive”. For the same molecule, the Activity in the series on Mus musculus [8] was found to be 20%. In addition, the median effective dose (ED50) in the series with Mus musculus [3] turned out to be 25 mg/kg.
`Br.Oc1cccc(C23CCC(C2)N(CC2CC2)CC3)c1` (racemic): the inhibition in vivo at 10 mg/kg with Mus musculus [1] is 20%. In addition, in the series with Mus musculus [8], the Activity was 30%. Further, in the series with Mus musculus [3], the 50% effective dose (ED50) was found to be 5.44 mg/kg.
Turning to `Br.CCCCCN1CCC2(c3cccc(O)c3)CCC1C2` (racemic), the ED50 in the series with Mus musculus [5] (CD-1, sc) worked out at 4.31 mg/kg; in the series on Mus musculus [3] it was 8.34 mg/kg. Also, in the series on Mus musculus [8], the Activity was 20%.
Turning to `Br.CCCCN1CCC2(c3cccc(O)c3)CCC1C2` (racemic), the inhibition in vivo at 10 mg/kg with Mus musculus [1] was found to be 40%. In addition, the Activity in the series with Mus musculus [8] is reported as 30%. In the series with Mus musculus [3], the ED50 worked out at 8.66 mg/kg.
As for `Br.CCCN1CCC2(c3cccc(O)c3)CCC1C2` (racemic), the inhibition entry in the series with Mus musculus [1] is “inactive”. Also, the Activity in the series on Mus musculus [8] is on record as 20%. In the series on Mus musculus [3], the ED50 stood at 8.79 mg/kg.
Turning to `Br.CCN1CCC2(c3cccc(O)c3)CCC1C2` (racemic), the inhibition entry in the series with Mus musculus [1] is “inactive”. In the series on Mus musculus [9], the inhibition in vivo at 10 mg/kg turned out to be 41%. Moreover, the Activity in the series on Mus musculus [8] was determined as 30%.
In the case of `Br.CN1CCC2(c3cccc(O)c3)CCC1C2` (racemic), the Activity in the series with Mus musculus [8] is 40%. Besides, the ED50 in the series with Mus musculus [3] came out at 10 mg/kg.
Consider `Br.COc1cccc(C23CCC(C2)N(CCc2ccccc2)CC3)c1` (racemic), for which the ED50 result in the series on Mus musculus [5] was “Active”. The ED50 with Mus musculus [2] is 13 mg/kg; in the series with Mus musculus [3] it was 5.99 mg/kg.
`Br.COc1cccc(C23CCC(C2)N(CCCC(=O)c2ccc(F)cc2)CC3)c1` (racemic): the Activity with Mus musculus [7] stood at 10%. For the same molecule, the ED50 in the series with Mus musculus [5] (CD-1, sc) came out at 3.7 mg/kg; in the series on Mus musculus [3], 0.85 mg/kg.
As to `Br.CCCCCN1CCC2(c3cccc(OC)c3)CCC1C2` (racemic), the inhibition entry in the series with Mus musculus [1] was “inactive”. In addition, in the series on Mus musculus [8], the Activity stood at 40%. Moreover, the 50% effective dose (ED50) in the series with Mus musculus [3] came to 5.77 mg/kg.
Consider `Br.CCCCN1CCC2(c3cccc(OC)c3)CCC1C2` (racemic), for which, in the series on Mus musculus [1], the inhibition entry is “inactive”. In addition, the results for the ED50 in the series with Mus musculus [2] and in the series on Mus musculus [3] were 9.71 mg/kg and 4.87 mg/kg, respectively.
Turning to `Br.CCCN1CCC2(c3cccc(OC)c3)CCC1C2` (racemic), the ED50 is 8.3 mg/kg in the series on Mus musculus [5] (CD-1, sc) and 7.4 mg/kg with Mus musculus [3]. Also, the Activity in the series with Mus musculus [8] was determined as 40%.
Regarding `Br.CCN1CCC2(c3cccc(OC)c3)CCC1C2` (racemic), the inhibition in vivo at 10 mg/kg in the series with Mus musculus [1] stood at 10%. Moreover, the ED50 was found to be 17.7 mg/kg in the series with Mus musculus [2] and 11.9 mg/kg in the series with Mus musculus [3].
As to `Br.COc1cccc(C23CCC(C2)N(C)CC3)c1` (racemic), the ED50 in the series with Mus musculus [5] (CD-1, sc) worked out at 50 mg/kg; in the series with Mus musculus [3], 6.96 mg/kg. The Activity in the series on Mus musculus [8] is reported as 10%.
Consider `Br.Cc1ccc(CCN2CCC3(c4cccc(O)c4)CCC2C3)cc1` (racemic), for which the ED50 in the series on Mus musculus [5] (CD-1, sc) is ≤ 10 mg/kg; in the series with Mus musculus [2] it was 8.54 mg/kg; in the series on Mus musculus [3] it was 0.58 mg/kg.
In the case of `Br.Oc1ccc(CCN2CCC3(c4cccc(O)c4)CCC2C3)cc1` (racemic), the Activity entry with Mus musculus [10] is reported as “Toxic”. Further, the inhibition in vivo at 10 mg/kg in the series on Mus musculus [1] stood at 20%. For the same molecule, the results for the ED50 with Mus musculus [2] and in the series on Mus musculus [3] were 25 mg/kg and 2.08 mg/kg, respectively.
`Br.Oc1cccc(C23CCC(C2)N(CCc2cccs2)CC3)c1` (racemic): the ED50 was 10 mg/kg in the series with Mus musculus [5] (CD-1, sc); 11 mg/kg with Mus musculus [2]; 0.72 mg/kg in the series with Mus musculus [3].
Consider `Br.CC(=O)Oc1cccc(C23CCC(C2)N(C)CC3)c1` (racemic), for which the 50% effective dose (ED50) was 16 mg/kg in the series on Mus musculus [5] (CD-1, sc) and 14.1 mg/kg in the series with Mus musculus [3]. For the same molecule, in the series with Mus musculus [8], the Activity turned out to be 14%.
In the case of `Br.CC(=O)Oc1cccc(C23CCC(C2)N(CCc2ccccc2)CC3)c1` (racemic), the inhibition result in the series on Mus musculus [1] was “inactive”. Further, the ED50 with Mus musculus [11] is 35 mg/kg; with Mus musculus [6], 15.2 mg/kg; in the series on Mus musculus [2], 2.82 mg/kg; in the series on Mus musculus [3], 1 mg/kg.
With `Br.CC(=O)Oc1cccc(C23CCC(C2)N(CCc2cccs2)CC3)c1` (racemic), the ED50 in the series on Mus musculus [6] was 64 mg/kg; in the series on Mus musculus [2], ≤ 3.8 mg/kg; with Mus musculus [3] it was 0.95 mg/kg.
On to `CC(C)=CCN1CC[C@]2(C)c3cc(O)ccc3C[C@H]1[C@H]2C` [(+)-PENTAZOCINE], for which the 50% effective dose (ED50) in the series on Mus musculus [5] (CD-1, sc) was determined as 13.8 mg/kg; with Mus musculus [2], 14.6 mg/kg; in the series with Mus musculus [3], 2.4 mg/kg.
`CN1CC[C@]23c4c5ccc(O)c4O[C@H]2[C@@H](O)C=C[C@H]3[C@H]1C5` [MORPHINE]: the ED50 with Mus musculus [3] turned out to be 0.68 mg/kg.
Turning to `C=CCN1CC[C@]23c4c5ccc(O)c4O[C@H]2[C@@H](O)C=C[C@H]3[C@H]1C5` [NALORPHINE], the ED50 with Mus musculus [5] (CD-1, sc) was determined as 0.43 mg/kg.

By ED50 is commonly meant the dose that gives a 50% effect, or the effect in half of the subjects. As usually defined, the inhibition in vivo is the share of the control response that was lost under treatment.
